Assay results as given in ChEMBL document CHEMBL2010675, “Discovery of GS-9451: an acid inhibitor of the hepatitis C virus NS3/4A protease” (Bioorg Med Chem Lett, 2012).
pEC50, pIC50: −log10 of the molar value. ≈ marks a conversion by molar mass, not a printed value.

Columns and labels:
[1] = Thermodynamic solubility of the compound at pH 7.3; format: physicochemical; details: buffer, read-out: Therm_solubility
[2] = Thermodynamic solubility of the compound at pH 2.2; format: physicochemical; details: buffer, read-out: Therm_solubility
[3] = Permeability from basolateral to apical side in human Caco2 cells; format: ADME, cell-based; details: Caco-2, read-out: permeability
[4] = Permeability from apical to basolateral side in human Caco2 cells; format: ADME, cell-based; details: Caco-2, read-out: permeability
[5] = tested on: Hepatitis C virus; test: Inhibition of Hepatitis C virus genotype 1b NS3/4A protease; parameters: species or system Hepatitis C virus subtype 1b
[6] = tested on: Hepatitis C virus; test: Antiviral activity against Hepatitis C virus genotype 1b infected in human Huh cells by luciferase reporter gene based replicon assay; format: functional, organism-based, Hepacivirus hominis
Procedure, shortened: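 EC50 from a cell-based assay in Huh-luc cells carrying a subgenomic HCV genotype 1b replicon, with luciferase reporter read-out.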

[7] = Clearance in dog at 1 mg/kg, iv and 4 mg/kg, po; format: ADME, organism-based, Canis lupus familiaris; details: in vivo
Procedure, shortened: (§1)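 Dosed at 1.0 mg/kg iv and 4.0 mg/kg po; plasma drug levels followed to derive iv t1/2, oral AUC, clearance, Vdss and oral bioavailability (F).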

[8] = Volume of distribution at steady state in dog at 1 mg/kg, iv and 4 mg/kg, po; format: ADME, organism-based, Canis lupus familiaris; details: in vivo, read-out: Vdss; procedure, shortened: as §1
[9] = tested on: Canis familiaris; test: AUC in dog at 4 mg/kg, po; format: ADME, organism-based, Canis lupus familiaris, Plasma; parameters: dose 4 mg/kg, route oral; details: in vivo; procedure, shortened: as §1
[10] = Oral bioavailability in dog at 4 mg/kg; format: ADME, organism-based, Canis lupus familiaris; details: in vivo; procedure, shortened: as §1
[11] = Half life in dog at 1 mg/kg, iv; format: ADME, organism-based, Canis lupus familiaris; parameters: dose 1 mg/kg, route intravenous; details: in vivo; procedure, shortened: as §1

solubility thermodynamic [1] [µM] | solubility thermodynamic [2] [µM] | Papp B→A [3] [nm/s] | Papp A→B [4] [nm/s] | pIC50 [5] | pEC50 [6] | clearance [7] [L/h/kg] | Vd [8] [L/kg] | AUC [9] [µM·h] | bioavailability [10] [%] | half-life [11] [h] | Structure (SMILES)
57 (≈ 48.3 µg/mL) | 20 (≈ 16.9 µg/mL) | 180 | 45 | 8.59 | 8.30 |  |  |  |  |  | CC[C@@H]1C[C@]1(NC(=O)[C@@H]1C[C@@H](Oc2cc(-c3csc(NC(C)C)n3)nc3c(Cl)c(OC)ccc23)CN1C(=O)[C@@H](NC(=O)O[C@H]1C[C@@H]2[C@H](C1)C2(F)F)C(C)(C)C)C(=O)O
59 (≈ 54.5 µg/mL) | > 100 | 300 | 61 | 8.54 | 8.42 | 0.22 | 0.66 | 8.33 | 45 | 2.1 | CC[C@@H]1C[C@]1(NC(=O)[C@@H]1C[C@@H](Oc2cc(-c3csc(NC(C)C)n3)nc3c(Cl)c(OCCN4CC[C@@H](OC)C4)ccc23)CN1C(=O)[C@@H](NC(=O)O[C@@H]1C[C@@H]2C[C@@H]2C1)C(C)(C)C)C(=O)O
80 (≈ 72.7 µg/mL) | > 100 | 200 | 67 | 7.60 | 8.12 | 0.13 | 0.39 | 19.7 | 32 | 3 | CC[C@@H]1C[C@]1(NC(=O)[C@@H]1C[C@@H](Oc2cc(-c3csc(NC(C)C)n3)nc3c(Cl)c(OCCN4CCCCC4)ccc23)CN1C(=O)[C@@H](NC(=O)O[C@@H]1C[C@@H]2C[C@@H]2C1)C(C)(C)C)C(=O)O
